This is an account of results in ChEMBL document CHEMBL2375279, “Synthesis and biological evaluation of helioxanthin analogues” (Bioorg Med Chem, 2013).

Tested on in the first series: not listed separately
In words: Cytotoxicity against human HepA2 cells after 2 days by MTT assay. The series is classed as cell-based.
Settings: not given
Put shortly:
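HepA2 cells were seeded in DMEM with 10% FCS, attached for 24 h, washed with PBS pH 7.0, and then exposed to various compound concentrations in serum-free DMEM for 48 h. Viable cell number in each well was then determined by MTT assay.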
The term CC50 denotes the concentration at which the toxic effect on the cells reaches its halfway point. Lower therefore signals harm at low concentration. `COc1ccc(-c2c(COC(C)=O)c(COC(C)=O)cc3ccc4c(c23)OCO4)cc1OC` yielded a CC50 at 48 h of more than 12.5 µM.
Regarding `CCCCCCCCOC(=O)CN1Cc2c(cc3ccc4c(c3c2-c2ccc3c(c2)OCO3)OCO4)C1=O`, the CC50 at 48 h is more than 12.5 µM.
In turn, `COc1ccc(-c2c(CO)c(CO)cc3ccc4c(c23)OCO4)cc1OC` displayed a 50% cytotoxic concentration (CC50) at 48 h of more than 12.5 µM.
Regarding `COc1ccc(-c2c(CO)c(COC(C)=O)cc3ccc4c(c23)OCO4)cc1O`, the cytotoxic concentration (CC50) at 48 h was more than 12.5 µM.
Compound `COc1cc(-c2c(COC(C)=O)c(COC(C)=O)cc3ccc4c(c23)OCO4)ccc1OC(C)=O` had a half-maximal cytotoxic concentration (CC50) at 48 h of more than 12.5 µM.
In turn, `O=C1c2cc3ccc4c(c3c(-c3ccc5c(c3)OCO5)c2CN1CCO)OCO4` displayed a 50% cytotoxic concentration (CC50) at 48 h of more than 12.5 µM.
As to `N#CCCN1Cc2c(cc3ccc4c(c3c2-c2ccc3c(c2)OCO3)OCO4)C1=O`, the CC50 at 48 h is more than 12.5 µM.
As to `CCCCCC(=O)OCc1cc2ccc3c(c2c(-c2ccc(OC)c(O)c2)c1CO)OCO3`, the CC50 at 48 h is more than 12.5 µM.
On the same count and under the same terms, in the case of `COC(=O)CN1Cc2c(cc3ccc4c(c3c2-c2ccc3c(c2)OCO3)OCO4)C1=O` it was more than 12.5 µM.
`CCCCCC(=O)OCc1cc2ccc3c(c2c(-c2ccc(O)c(O)c2)c1COC(=O)CCCCC)OCO3` displayed a 50% cytotoxic concentration (CC50) at 48 h of more than 12.5 µM.
Still for that read-out and setting: in the case of `OCc1cc2ccc3c(c2c(-c2ccc(O)c(O)c2)c1CO)OCO3` it was more than 12.5 µM; in that of `CCCCCC(=O)OCc1cc2ccc3c(c2c(-c2ccc4c(c2)OCO4)c1COC(=O)CCCCC)OCO3`, more than 12.5 µM.
The same measure, in the same setting: with `COc1ccc(-c2c(CO)c(CO)cc3ccc4c(c23)OCO4)cc1O` the figure was more than 12.5 µM; with `O=C1OCc2c1cc1ccc3c(c1c2-c1ccc2c(c1)OC(F)(F)O2)OCO3`, more than 12.5 µM; with `N#Cc1cc2ccc3c(c2c(-c2ccc4c(c2)OCO4)c1C#N)OCO3`, more than 12.5 µM.
Turning to `COc1cc(-c2c(COC(C)=O)c(COC(C)=O)cc3ccc4c(c23)OCO4)ccc1O`, the CC50 at 48 h was more than 12.5 µM.
With `CC(=O)OCc1cc2ccc3c(c2c(-c2ccc(O)c(O)c2)c1COC(C)=O)OCO3`, the CC50 at 48 h is more than 12.5 µM.
Compound `CCCCCC(=O)OCc1cc2ccc3c(c2c(-c2ccc(OC)c(O)c2)c1COC(=O)CCCCC)OCO3` returned a CC50 at 48 h of more than 12.5 µM.
On the same count and under the same terms, with `CCCCCC(=O)OCc1cc2ccc3c(c2c(-c2ccc(OC)c(OC(=O)CCCCC)c2)c1COC(=O)CCCCC)OCO3` the figure was more than 12.5 µM.

For another series, the system named is Hepatitis B virus. Put plainly: Antiviral activity against Hepatitis B virus infected in human HepA2 cells assessed as inhibition of viral core promoter activity at 3 uM after 24 hrs by luciferase reporter gene assay. To be noted: HepA2, 24 h. Background: Reporter assays use an easily measured gene product as a stand-in for the process of interest.
One may read the inhibition as the percentage by which the read-out fell short of the control. On to `O=C1OCc2c1cc1ccc3c(c1c2-c1ccc2c(c1)OCO2)OCO3` [HELIOXANTHIN], for which the inhibition at 3 µM was found to be 30%.

The test system of a further series is Hepatitis B virus. Put plainly: Antiviral activity against Hepatitis B virus infected in human HepA2 cells assessed as inhibition of viral surface antigen production after 2 days by enzyme immunoassay. The series is classed as functional, organism-based. To be noted: HepA2, 48 h. In short, it runs like this: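 HepA2 cells (HepG2 transfected with two tandem HBV genome repeats, secreting HBsAg) were seeded at 3 × 10^4 per well (96-well) or 1 × 10^5 per well (24-well) in DMEM with 10% FCS for 24 h. They were washed twice with PBS pH 7.0 and treated with graded concentrations in serum-free DMEM for 48 h. Medium HBsAg was measured by enzyme immunoassay. EC50 is the concentration giving 50% of untreated HBsAg. Mean ± S.D., n = 3.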
Usually EC50 stands for the concentration needed to bring the measured effect to its halfway point. Consider `COc1ccc(-c2c(COC(C)=O)c(COC(C)=O)cc3ccc4c(c23)OCO4)cc1OC`, for which the EC50 stood at 3.03 µM.
Turning to `CCCCCCCCOC(=O)CN1Cc2c(cc3ccc4c(c3c2-c2ccc3c(c2)OCO3)OCO4)C1=O`, the EC50 is more than 6 µM.
`COc1ccc(-c2c(CO)c(CO)cc3ccc4c(c23)OCO4)cc1OC`: the EC50 is more than 12.5 µM.
As for `COc1ccc(-c2c(CO)c(COC(C)=O)cc3ccc4c(c23)OCO4)cc1O`, the EC50 was determined as 0.49 µM.
The same measure, in the same setting: in the case of `COc1cc(-c2c(COC(C)=O)c(COC(C)=O)cc3ccc4c(c23)OCO4)ccc1OC(C)=O` it was 2.77 µM.
Same read-out and setting: with `O=C1c2cc3ccc4c(c3c(-c3ccc5c(c3)OCO5)c2CN1CCO)OCO4` the figure was more than 6 µM.
As to `N#CCCN1Cc2c(cc3ccc4c(c3c2-c2ccc3c(c2)OCO3)OCO4)C1=O`, the EC50 is more than 6 µM.
As for `CCCCCC(=O)OCc1cc2ccc3c(c2c(-c2ccc(OC)c(O)c2)c1CO)OCO3`, the EC50 was determined as 1.97 µM.
For the compound `COC(=O)CN1Cc2c(cc3ccc4c(c3c2-c2ccc3c(c2)OCO3)OCO4)C1=O`, the EC50 was 0.86 µM.
Take `CCCCCC(=O)OCc1cc2ccc3c(c2c(-c2ccc(O)c(O)c2)c1COC(=O)CCCCC)OCO3`: the EC50 is more than 12.5 µM.
Take `COc1ccc(-c2c3c(cc4ccc5c(c24)OCO5)C(=O)OC3)cc1OC`: the 50% effective concentration (EC50) was more than 6 µM.
Take `OCc1cc2ccc3c(c2c(-c2ccc(O)c(O)c2)c1CO)OCO3`: the EC50 was more than 12.5 µM.
Take `CCCCCC(=O)OCc1cc2ccc3c(c2c(-c2ccc4c(c2)OCO4)c1COC(=O)CCCCC)OCO3`: the EC50 turned out to be 1.9 µM.
Regarding `COc1ccc(-c2c(CO)c(CO)cc3ccc4c(c23)OCO4)cc1O`, the EC50 was 0.67 µM.
Still for that read-out and setting: in the case of `O=C1OCc2c1cc1ccc3c(c1c2-c1ccc2c(c1)OC(F)(F)O2)OCO3` it was 0.38 µM.
For `N#Cc1cc2ccc3c(c2c(-c2ccc4c(c2)OCO4)c1C#N)OCO3`, the EC50 is more than 6 µM.
Consider `COc1cc(-c2c(COC(C)=O)c(COC(C)=O)cc3ccc4c(c23)OCO4)ccc1O`, for which the EC50 was more than 12.5 µM.
Take `CC(=O)OCc1cc2ccc3c(c2c(-c2ccc(O)c(O)c2)c1COC(C)=O)OCO3`: the EC50 is more than 12.5 µM.
On the same count and under the same terms, in the case of `CCCCCC(=O)OCc1cc2ccc3c(c2c(-c2ccc(OC)c(O)c2)c1COC(=O)CCCCC)OCO3` it was 3.33 µM; in that of `CCCCCC(=O)OCc1cc2ccc3c(c2c(-c2ccc(OC)c(OC(=O)CCCCC)c2)c1COC(=O)CCCCC)OCO3`, more than 12.5 µM.
